The experiment deals with Plasmodium falciparum. Description: In vitro activity against Plasmodium falciparum. It is filed as functional, organism-based. In outline:
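P. falciparum cultures at 0.3-0.5% parasitemia (percentage of infected erythrocytes) exposed to drug for one parasite cycle (48 h). Some drugs were dissolved in DMSO, then diluted in culture medium (final DMSO ≤0.25%). [3H]hypoxanthine was then added for 18 h to measure viability. IC50 is 50% inhibition of parasite growth, given as the mean of at least two independent experiments in triplicate using different stock solutions.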

Usually IC50 stands for the midpoint of a concentration-inhibition curve. `CC[N+](CC)(CC)CCCCCCCCCCCCCCCCCCCCC[N+](CC)(CC)CC` returned a half-inhibitory concentration (IC50) of 0.003 nM.
The compound `C[N+](C)(C)CCCCCCCCCCCCCCCC[N+](C)(C)C` displayed a half-inhibitory concentration (IC50) of 4 nM.
To `CCCCCCCCCCCC[N+](C)(C)C(C)C(O)c1ccccc1` (stereo unspecified) belongs 670 nM; to `CC[N+](CC)(CC)CCCCCC[N+](CC)(CC)CCCCCC[N+](CC)(CC)CC`, 800000 nM.
Regarding `C=CC[N+](CC)(CC)CCCCCCCCCCCC[N+](CC)(CC)CC=C`, inhibition was half-maximal at 5.3 nM (IC50).
As for `CCCCCCCCCCCCCC[N+]1(C)CCCC1`, the half-inhibitory concentration (IC50) stood at 270 nM.
`CCCCCC[N+](CC)(CC)CC` came in with a concentration for half-maximal inhibition (IC50) of 9700 nM.
Turning to `CCCCC[N+](C)(C)CC(C)O` (stereo unspecified), the IC50 came to 115000 nM.
The compound `C[N+]1(CCCCCCCCCCCC[N+]2(C)CCCC2)CCCC1` displayed an IC50 of 13 nM.
With `C[N+](C)(C)CCCCCCCCc1ccccc1` the figure was 620 nM; with `CCCCCCCC[N+](C)(C)CCO`, 3850 nM; with `CCCCCCCCCCCC[N+](C)(C)CC(C)O` (stereo unspecified), 430 nM.
On to `C#CCC[N+](C)(C)CCCCCCCCCCCC[N+](C)(C)CCC#C`, for which the IC50 was 44 nM.
To `C=CC[N+](C)(CC=C)CCCCCCCCCCCC` belongs 140 nM; to `CC[N+](CC)(CCO)CCCCCCCCCCCCCCCC[N+](CC)(CC)CCO`, 4.9 nM.
Turning to `CC[N+](CC)(CC)CCCCCCCCCCCC[N+](CC)(CC)CC`, half-maximal inhibition (IC50) was put at 45 nM.
For the compound `CC[N+](CC)(CC)CCCCCCCCCCCCCCCC[N+](CC)(CC)CC`, the IC50 stood at 1.6 nM.
Compound `CCCCCCCCCCCCCCCC[N+]1(C)CCCC1` had an IC50 of 420 nM.
For the compound `CCCCCCCCCCCCCCCCCC[N+](CC)(CC)CC`, it took 270 nM to reach half-maximal inhibition (IC50).
Turning to `CCCCCCCCCCCC[N+]1(C)CCCC1`, the half-inhibitory concentration (IC50) came out at 220 nM.
For `C[N+]1(CCCCCCCCCCCCCCCC[N+]2(C)CCCC2)CCCC1`, half-maximal inhibition (IC50) was put at 0.64 nM.
For the compound `C#CC[N+](C)(C)CCCCCCCCCCCC`, the IC50 came to 360 nM.
Take `C#CC[N+](C)(CC#C)CCCCCCCCCCCC`: the IC50 was 380 nM.
`CCCCCCCCCCCC[N+](C)(C)CCC[N+](C)(C)CCCCCCCCCCCC` had a half-maximal inhibitory concentration (IC50) of 10800 nM.
`CCCCCCCCCCCCCCCC[N+](CC)(CC)CC` yielded a 50% inhibitory concentration (IC50) of 140 nM.
Consider `CCCCCCCCCCCC[N+](C)(C)CCCCCCCCCCCCCCCC[N+](C)(C)CCCCCCCCCCCC`, for which 1800 nM corresponded to half-maximal inhibition (IC50).
`C#CC[N+](C)(C)CCCCCCCCCCCC[N+](C)(C)CC#C` returned an IC50 of 7.6 nM.
`C=CC[N+](C)(C)CCCCCCCCCCCC` returned an IC50 of 270 nM.
Consider `CCCCCCCC[N+](C)(C)C`, for which half-maximal inhibition (IC50) required 5000 nM.
To `CCCCCC[N+]1(C)CCCC1` belongs 26000 nM; to `CCCCCCCCCCCC[N+](C)(C)CCCCCC[N+](C)(C)CCCCCCCCCCCC`, 220 nM.
The compound `CC[N+](CC)(CC)CCCCCCCC[N+](CC)(CC)CC` registered an IC50 of 540 nM.
To `CCCCCCCCCCCC[N+](C)(C)CCCCCCCCCCCC[N+](C)(C)CCCCCCCCCCCC` belongs 180 nM; to `CCCCCCCCCCCCCCCC[N+](C)(C)CCO`, 810 nM; to `C#CCC[N+](C)(C)CCCCCCCCCCCC`, 230 nM.
Compound `C[N+]1(CCCCCCCCCCCCCC[N+]2(C)CCCC2)CCCC1` came in with an IC50 of 1.1 nM.

Values taken from ChEMBL document CHEMBL1133585, “Antimalarial activity of compounds interfering with Plasmodium falciparum phospholipid metabolism: comparison between mono- and bisquaternary ammonium salts” (J Med Chem, 2000).
